Converted amounts (≈) assume the structure as drawn.
What was measured:
S. aureus NRS119 (MRSA) [1] = assay: MBC, plating onto TSA; assay type: cell-based, Staphylococcus aureus
S. aureus USA500 (MRSA) [2] = assay: MBC, plating onto TSA; assay type: cell-based, Staphylococcus aureus
S. aureus VRS4 (VRSA) [3] = assay: MBC, plating onto TSA; assay type: cell-based, Staphylococcus aureus
S. aureus NRS37 (VISA) [4] = assay: MIC, broth microdilution; assay type: cell-based, Staphylococcus aureus
S. aureus NRS19 (VISA) [5] = assay: MBC, plating onto TSA; assay type: cell-based, Staphylococcus aureus
[6] = test system: human embryonic kidney (HEK293) cell line; assay: In vitro cytotoxicity, MTS assay; conditions: 40 μg/mL
S. aureus VRS1 (VRSA) [7] = assay: MBC, plating onto TSA; assay type: cell-based, Staphylococcus aureus
S. aureus NRS194 (MRSA) [8] = assay: MIC, broth microdilution; assay type: cell-based, Staphylococcus aureus
S. aureus NRS1 (VISA) [9] = assay: MBC, plating onto TSA; assay type: cell-based, Staphylococcus aureus
S. aureus USA 400 (MRSA) [10] = assay: MBC, plating onto TSA; assay type: cell-based, Staphylococcus aureus
S. aureus USA300 (MRSA) [11] = assay: MIC, broth microdilution; assay type: cell-based, Staphylococcus aureus
S. aureus NRS194 (MRSA) [12] = assay: MBC, plating onto TSA; assay type: cell-based, Staphylococcus aureus
[13] = test system: methicillin-resistant Staphylococcus aureus (MRSA) ATCC 43300; assay: MIC, broth microdilution; assay type: cell-based; conditions: MRSA ATCC 43300
S. aureus NRS37 (VISA) [14] = assay: MBC, plating onto TSA; assay type: cell-based, Staphylococcus aureus
S. aureus NRS1 (VISA) [15] = assay: MIC, broth microdilution; assay type: cell-based, Staphylococcus aureus
S. aureus VRS4 (VRSA) [16] = assay: MIC, broth microdilution; assay type: cell-based, Staphylococcus aureus
S. aureus NRS119 (MRSA) [17] = assay: MIC, broth microdilution; assay type: cell-based, Staphylococcus aureus
S. aureus NRS19 (VISA) [18] = assay: MIC, broth microdilution; assay type: cell-based, Staphylococcus aureus
S. aureus USA300 (MRSA) [19] = assay: MBC, plating onto TSA; assay type: cell-based, Staphylococcus aureus
S. aureus NRS107 (MRSA) [20] = assay: MBC, plating onto TSA; assay type: cell-based, Staphylococcus aureus
S. aureus VRS5 (VRSA) [21] = assay: MIC, broth microdilution; assay type: cell-based, Staphylococcus aureus
S. aureus VRS5 (VRSA) [22] = assay: MBC, plating onto TSA; assay type: cell-based, Staphylococcus aureus
S. aureus NRS107 (MRSA) [23] = assay: MIC, broth microdilution; assay type: cell-based, Staphylococcus aureus
[24] = test system: S. aureus ATCC 43300 (MRSA); assay: MBC, plating onto TSA; assay type: cell-based, Staphylococcus aureus
S. aureus USA500 (MRSA) [25] = assay: MIC, broth microdilution; assay type: cell-based, Staphylococcus aureus
three VRSA strains = assay: MIC against VRSA strains; assay type: cell-based; conditions: Staphylococcus aureus
S. aureus USA 400 (MRSA) [26] = assay: MIC, broth microdilution; assay type: cell-based, Staphylococcus aureus
S. aureus VRS1 (VRSA) [27] = assay: MIC, broth microdilution; assay type: cell-based, Staphylococcus aureus
[28] = Microsomal stability analysis
MRSA USA300 = assay: Time-kill analysis; assay type: cell-based, Staphylococcus aureus; conditions: MRSA USA300, 3 × MIC, 37 °C
Summary of the method: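 Late-log-phase cells diluted to ~1 × 10^8 CFU/mL in MHB and exposed to test compound or vancomycin in triplicate at 37 °C. 20 μL samples taken at 0, 2, 4, 6, 8, 10, 12 and 24 h, serially diluted in PBS, and plated on TSA. Plates incubated 18–20 h at 37 °C, then viable CFU/mL counted. Data given as mean ± standard deviation.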

[29] = Staphylococcus aureus, MRSA|NRS119
[30] = Staphylococcus aureus, MRSA|USA500
[31] = Staphylococcus aureus, NRS37|VISA
[32] = Staphylococcus aureus, NRS19|VISA
[33] = Staphylococcus aureus, MRSA|NRS194
[34] = Staphylococcus aureus, NRS1|VISA
[35] = Staphylococcus aureus, MRSA|USA400
[36] = Staphylococcus aureus, MRSA|USA300
[37] = Staphylococcus aureus, ATCC43300|MRSA
[38] = Staphylococcus aureus, MRSA|NRS107
[39] = human liver microsomes, with NADPH

[H]/N=C(\N)NN=C(C)c1sc(-c2ccc(-c3ccc(C(F)(F)F)cc3)cc2)nc1C [22c, (E)-2-(1-(4-Methyl-2-(4′-(trifluoromethyl)-[1,1′-biphenyl]-4-yl)thiazol-5-yl)ethylidene)hydrazinecarboximidamide]
MBC (S. aureus NRS119 (MRSA) [1]; [29]): 6.7 µg/mL (≈ 16 µM)
MBC (S. aureus USA500 (MRSA) [2]; [30]): 3.3 µg/mL (≈ 7.9 µM)
MBC (S. aureus VRS4 (VRSA) [3]; Staphylococcus aureus, VRSA): 6.7 µg/mL (≈ 16 µM)
MIC (S. aureus NRS37 (VISA) [4]; [31]): 3.3 µg/mL (≈ 7.9 µM)
MBC (S. aureus NRS19 (VISA) [5]; [32]): 3.3 µg/mL (≈ 7.9 µM)
toxicity to mammalian cells (MTS assay) [6]: toxic
MBC (S. aureus VRS1 (VRSA) [7]; Staphylococcus aureus, VRSA): 6.7 µg/mL (≈ 16 µM)
MIC (S. aureus NRS194 (MRSA) [8]; [33]): 6.7 µg/mL (≈ 16 µM)
MBC (S. aureus NRS1 (VISA) [9]; [34]): 3.3 µg/mL (≈ 7.9 µM)
MBC (S. aureus USA 400 (MRSA) [10]; [35]): 13.3 µg/mL (≈ 31.9 µM)
MIC (S. aureus USA300 (MRSA) [11]; [36]): 6.7 µg/mL (≈ 16 µM)
MBC (S. aureus NRS194 (MRSA) [12]; [33]): 13.3 µg/mL (≈ 31.9 µM)
MIC [13, 37]: 3.3 µg/mL (≈ 7.9 µM)
MBC (S. aureus NRS37 (VISA) [14]; [31]): 3.3 µg/mL (≈ 7.9 µM)
MIC (S. aureus NRS1 (VISA) [15]; [34]): 3.3 µg/mL (≈ 7.9 µM)
MIC (S. aureus VRS4 (VRSA) [16]; Staphylococcus aureus, VRSA): 6.7 µg/mL (≈ 16 µM)
MIC (S. aureus NRS119 (MRSA) [17]; [29]): 6.7 µg/mL (≈ 16 µM)
MIC (S. aureus NRS19 (VISA) [18]; [32]): 3.3 µg/mL (≈ 7.9 µM)
MBC (S. aureus USA300 (MRSA) [19]; [36]): 6.7 µg/mL (≈ 16 µM)
MBC (S. aureus NRS107 (MRSA) [20]; [38]): 6.7 µg/mL (≈ 16 µM)
MIC (S. aureus VRS5 (VRSA) [21]; Staphylococcus aureus, VRSA): 6.7 µg/mL (≈ 16 µM)
MBC (S. aureus VRS5 (VRSA) [22]; Staphylococcus aureus, VRSA): 6.7 µg/mL (≈ 16 µM)
MIC (S. aureus NRS107 (MRSA) [23]; [38]): 3.3 µg/mL (≈ 7.9 µM)
MBC [24, 37]: 3.3 µg/mL (≈ 7.9 µM)
MIC (S. aureus USA500 (MRSA) [25]; [30]): 3.3 µg/mL (≈ 7.9 µM)
MIC (three VRSA strains): 6.7 µg/mL (≈ 16 µM)
MIC (S. aureus USA 400 (MRSA) [26]; [35]): 6.7 µg/mL (≈ 16 µM)
MIC (S. aureus VRS1 (VRSA) [27]; Staphylococcus aureus, VRSA): 6.7 µg/mL (≈ 16 µM)

[H]/N=C(/N)NN=C(C)c1sc(-c2ccc(C#CCCCC)cc2)nc1C [compound 5, (Z)-2-(1-(2-(4-(Hex-1-yn-1-yl)phenyl)-4-methylthiazol-5-yl)ethylidene) hydrazinecarboximidamide]
MBC (S. aureus NRS119 (MRSA) [1]; NRS119 (MRSA)): 1.4 µg/mL (≈ 3.96 µM)
MBC (S. aureus USA500 (MRSA) [2]; USA500 (MRSA)): 1.4 µg/mL (≈ 3.96 µM)
MBC (S. aureus VRS4 (VRSA) [3]; VRS4 (VRSA)): 2.8 µg/mL (≈ 7.92 µM)
MIC (S. aureus NRS37 (VISA) [4]; NRS37 (VISA)): 1.4 µg/mL (≈ 3.96 µM)
MBC (S. aureus NRS19 (VISA) [5]; NRS19 (VISA)): 1.4 µg/mL (≈ 3.96 µM)
NADPH-dependent CLint [28, 39]: 3.7 µL/min/mg
NADPH-dependent T1/2 [28, 39]: >4 h
NADPH-free T1/2 ([28]; human liver microsomes, without NADPH): >4 h
half-life ([28]; pooled human liver microsomes): exceeds 4 hours
MBC (S. aureus VRS1 (VRSA) [7]; VRS1 (VRSA)): 1.4 µg/mL (≈ 3.96 µM)
MIC (S. aureus NRS194 (MRSA) [8]; NRS194 (MRSA)): 1.4 µg/mL (≈ 3.96 µM)
MBC (S. aureus NRS1 (VISA) [9]; NRS1 (VISA)): 0.7 µg/mL (≈ 1.98 µM)
MBC (S. aureus USA 400 (MRSA) [10]; USA 400 (MRSA)): 1.4 µg/mL (≈ 3.96 µM)
MIC (S. aureus USA300 (MRSA) [11]; USA300 (MRSA)): 1.4 µg/mL (≈ 3.96 µM)
MBC (S. aureus NRS194 (MRSA) [12]; NRS194 (MRSA)): 1.4 µg/mL (≈ 3.96 µM)
time to completely eradicate MRSA growth (MRSA USA300): ≤ 4 h
MIC [13]: 1.4 µg/mL (≈ 3.96 µM)
MBC (S. aureus NRS37 (VISA) [14]; NRS37 (VISA)): 1.4 µg/mL (≈ 3.96 µM)
MIC (S. aureus NRS1 (VISA) [15]; NRS1 (VISA)): 0.7 µg/mL (≈ 1.98 µM)
MIC (S. aureus VRS4 (VRSA) [16]; VRS4 (VRSA)): 1.4 µg/mL (≈ 3.96 µM)
MIC (S. aureus NRS119 (MRSA) [17]; NRS119 (MRSA)): 1.4 µg/mL (≈ 3.96 µM)
MIC (S. aureus NRS19 (VISA) [18]; NRS19 (VISA)): 1.4 µg/mL (≈ 3.96 µM)
MBC (S. aureus USA300 (MRSA) [19]; USA300 (MRSA)): 1.4 µg/mL (≈ 3.96 µM)
MBC (S. aureus NRS107 (MRSA) [20]; NRS107 (MRSA)): 1.4 µg/mL (≈ 3.96 µM)
MIC (S. aureus VRS5 (VRSA) [21]; VRS5 (VRSA)): 2.8 µg/mL (≈ 7.92 µM)
MBC (S. aureus VRS5 (VRSA) [22]; VRS5 (VRSA)): 2.8 µg/mL (≈ 7.92 µM)
MIC (S. aureus NRS107 (MRSA) [23]; NRS107 (MRSA)): 1.4 µg/mL (≈ 3.96 µM)
MBC ([24]; ATCC 43300 (MRSA)): 1.4 µg/mL (≈ 3.96 µM)
MIC (S. aureus USA500 (MRSA) [25]; USA500 (MRSA)): 1.4 µg/mL (≈ 3.96 µM)
MIC (S. aureus USA 400 (MRSA) [26]; USA 400 (MRSA)): 1.4 µg/mL (≈ 3.96 µM)
MIC (S. aureus VRS1 (VRSA) [27]; VRS1 (VRSA)): 1.4 µg/mL (≈ 3.96 µM)
